Active and inactive are the calls of the source. The rule behind the calls is not given here.
Key:
[1] = target: Activin receptor type-1B (Homo sapiens) (UniProt P36896); assay: Inhibition of ACVR1B (unknown origin) assessed as remaining activity at 1 uM by Kinome scan method relative to control
How it was run: (§1)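 Active-site-dependent competition-binding (KINOMEscan) panel of 468 kinases, test compound at 1 μM (from a 10 mM DMSO stock). Read-out is ctrl% = (test signal − positive control signal)/(negative control signal − positive control signal) × 100. DMSO is the negative control (100%) and a control compound is the positive control (0%). Lower ctrl% means tighter binding.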

[2] = target: Activin receptor type-2A (Homo sapiens) (UniProt P27037); assay: Inhibition of ACVR2A (unknown origin) assessed as remaining activity at 1 uM by Kinome scan method relative to control; how it was run: as §1
Chain of Activin receptor type-2A (Homo sapiens) (P27037 whole entry): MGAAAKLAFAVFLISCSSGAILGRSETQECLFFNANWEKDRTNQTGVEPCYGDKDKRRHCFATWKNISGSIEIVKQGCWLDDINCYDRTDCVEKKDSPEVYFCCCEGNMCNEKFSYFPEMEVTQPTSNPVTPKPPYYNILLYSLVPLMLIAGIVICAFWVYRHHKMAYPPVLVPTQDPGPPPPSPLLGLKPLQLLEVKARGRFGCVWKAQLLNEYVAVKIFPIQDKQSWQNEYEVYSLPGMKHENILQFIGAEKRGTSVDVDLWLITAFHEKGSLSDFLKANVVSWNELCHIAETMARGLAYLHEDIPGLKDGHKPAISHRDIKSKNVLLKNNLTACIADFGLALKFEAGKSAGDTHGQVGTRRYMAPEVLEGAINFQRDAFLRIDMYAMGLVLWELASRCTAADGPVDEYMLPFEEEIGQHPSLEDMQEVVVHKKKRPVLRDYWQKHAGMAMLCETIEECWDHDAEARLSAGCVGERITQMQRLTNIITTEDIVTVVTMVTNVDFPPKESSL

[3] = target: Serine/threonine-protein kinase BRSK2 (Homo sapiens) (UniProt Q8IWQ3); assay: Inhibition of BRSK2 (unknown origin) assessed as remaining activity at 1 uM by Kinome scan method relative to control; how it was run: as §1
[4] = target: Calcium/calmodulin-dependent protein kinase type 1 (Homo sapiens) (UniProt Q14012); assay: Inhibition of CAMK1 (unknown origin) assessed as remaining activity at 1 uM by Kinome scan method relative to control
Chain of Calcium/calmodulin-dependent protein kinase type 1 (Homo sapiens) (Q14012 whole entry, looked up): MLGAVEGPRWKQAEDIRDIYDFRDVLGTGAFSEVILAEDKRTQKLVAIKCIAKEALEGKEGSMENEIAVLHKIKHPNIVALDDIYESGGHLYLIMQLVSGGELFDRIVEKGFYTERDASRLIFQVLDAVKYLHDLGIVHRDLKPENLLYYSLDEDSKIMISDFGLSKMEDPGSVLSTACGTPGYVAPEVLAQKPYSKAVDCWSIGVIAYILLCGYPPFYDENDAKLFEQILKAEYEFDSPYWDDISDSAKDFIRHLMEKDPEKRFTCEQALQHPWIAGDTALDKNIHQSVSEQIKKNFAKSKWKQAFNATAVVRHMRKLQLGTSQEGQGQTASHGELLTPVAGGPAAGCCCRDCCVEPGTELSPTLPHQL
How it was run: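 KINOMEscan active-site-dependent competition-binding panel of 468 kinases, compound at 1 μM from a DMSO stock. Result reported as ctrl% = (test signal − positive control signal)/(negative control signal − positive control signal) × 100. The negative control is DMSO (100%) and the positive control is a control compound (0%). Lower ctrl% means tighter binding.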

[5] = target: Calcium/calmodulin-dependent protein kinase type 1B (Homo sapiens) (UniProt Q6P2M8); assay: Inhibition of CAMK1B (unknown origin) assessed as remaining activity at 1 uM by Kinome scan method relative to control; how it was run: as §1
Chain of Calcium/calmodulin-dependent protein kinase type 1B (Homo sapiens) (Q6P2M8 whole entry): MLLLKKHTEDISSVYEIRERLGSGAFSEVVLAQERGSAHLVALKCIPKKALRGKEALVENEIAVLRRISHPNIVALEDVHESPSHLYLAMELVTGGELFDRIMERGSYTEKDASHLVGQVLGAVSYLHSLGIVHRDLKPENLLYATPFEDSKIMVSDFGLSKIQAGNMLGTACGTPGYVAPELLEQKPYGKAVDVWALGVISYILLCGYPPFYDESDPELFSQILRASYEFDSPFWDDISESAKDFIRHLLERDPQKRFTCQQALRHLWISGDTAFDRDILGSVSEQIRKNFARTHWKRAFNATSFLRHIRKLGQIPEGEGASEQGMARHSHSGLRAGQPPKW

[6] = target: Calcium/calmodulin-dependent protein kinase kinase 2 (Homo sapiens) (UniProt Q96RR4); assay: Inhibition of CAMKK2 (unknown origin) assessed as remaining activity at 1 uM by Kinome scan method relative to control
How it was run: (§2)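 Active-site-dependent competition-binding profiling (KINOMEscan) at 1 μM against a 468-kinase panel; compound supplied from a 10 mM DMSO stock. Read-out is ctrl% = (test signal − positive control signal)/(negative control signal − positive control signal) × 100. DMSO is the negative control (100%) and a control compound the positive control (0%). Lower ctrl% means tighter binding.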

[7] = target: Cyclin-dependent kinase-like 5 (Homo sapiens) (UniProt O76039); assay: Inhibition of CDKL5 (unknown origin) assessed as remaining activity at 1 uM by Kinome scan method relative to control; how it was run: as §2
[8] = target: Serine/threonine-protein kinase Chk1 (Homo sapiens) (UniProt O14757); assay: Inhibition of CHEK1 (unknown origin) assessed as remaining activity at 1 uM by Kinome scan method relative to control; how it was run: as §2
[9] = target: Dual specificity protein kinase CLK1 (Homo sapiens) (UniProt P49759); assay: Inhibition of CLK1 (unknown origin) assessed as remaining activity at 1 uM by Kinome scan method relative to control; how it was run: as §2
Chain of Dual specificity protein kinase CLK1 (Homo sapiens) (P49759 whole entry, looked up): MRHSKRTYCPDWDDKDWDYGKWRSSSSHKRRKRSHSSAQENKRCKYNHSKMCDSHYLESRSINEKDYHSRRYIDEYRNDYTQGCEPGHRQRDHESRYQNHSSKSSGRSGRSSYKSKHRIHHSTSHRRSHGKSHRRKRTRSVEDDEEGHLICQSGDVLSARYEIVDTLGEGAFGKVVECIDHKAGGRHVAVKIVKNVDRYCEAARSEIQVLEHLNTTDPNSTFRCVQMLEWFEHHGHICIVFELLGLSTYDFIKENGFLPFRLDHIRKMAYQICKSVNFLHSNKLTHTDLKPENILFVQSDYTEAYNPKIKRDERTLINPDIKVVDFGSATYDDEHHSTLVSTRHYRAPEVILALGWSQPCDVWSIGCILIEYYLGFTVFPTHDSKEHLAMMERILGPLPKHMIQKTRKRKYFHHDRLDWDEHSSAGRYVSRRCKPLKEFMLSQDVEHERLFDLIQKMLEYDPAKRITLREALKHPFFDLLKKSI

[10] = target: Macrophage colony-stimulating factor 1 receptor (Homo sapiens) (UniProt P07333); assay: Inhibition of CSF1R-autoinhibited (unknown origin) assessed as remaining activity at 1 uM by Kinome scan method relative to control; how it was run: as §2
Chain of Macrophage colony-stimulating factor 1 receptor (Homo sapiens) (P07333 whole entry): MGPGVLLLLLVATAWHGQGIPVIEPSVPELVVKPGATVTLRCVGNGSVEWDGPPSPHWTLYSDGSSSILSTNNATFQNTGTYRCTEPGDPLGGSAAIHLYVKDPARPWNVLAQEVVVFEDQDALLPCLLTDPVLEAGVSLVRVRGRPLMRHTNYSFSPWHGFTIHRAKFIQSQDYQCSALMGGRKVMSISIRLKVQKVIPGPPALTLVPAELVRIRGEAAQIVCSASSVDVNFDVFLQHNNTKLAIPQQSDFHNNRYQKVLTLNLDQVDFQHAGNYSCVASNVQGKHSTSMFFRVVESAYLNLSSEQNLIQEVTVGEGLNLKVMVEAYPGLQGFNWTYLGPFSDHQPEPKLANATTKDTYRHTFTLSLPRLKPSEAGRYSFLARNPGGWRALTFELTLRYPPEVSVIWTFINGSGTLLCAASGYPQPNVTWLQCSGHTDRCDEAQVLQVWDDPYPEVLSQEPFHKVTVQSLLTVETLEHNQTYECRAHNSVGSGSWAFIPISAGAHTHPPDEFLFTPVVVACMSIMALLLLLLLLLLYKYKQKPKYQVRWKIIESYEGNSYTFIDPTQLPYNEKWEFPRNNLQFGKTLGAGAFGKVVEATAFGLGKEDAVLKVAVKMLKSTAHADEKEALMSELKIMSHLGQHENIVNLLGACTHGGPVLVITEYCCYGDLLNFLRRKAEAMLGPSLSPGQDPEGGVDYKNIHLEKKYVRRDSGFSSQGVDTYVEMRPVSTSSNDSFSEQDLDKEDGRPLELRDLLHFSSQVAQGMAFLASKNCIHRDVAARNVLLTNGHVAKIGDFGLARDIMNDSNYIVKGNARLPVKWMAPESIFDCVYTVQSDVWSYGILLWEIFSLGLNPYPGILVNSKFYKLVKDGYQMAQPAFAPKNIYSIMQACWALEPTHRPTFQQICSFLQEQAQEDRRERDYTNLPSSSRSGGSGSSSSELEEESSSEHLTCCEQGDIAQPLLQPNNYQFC

[11] = target: Serine/threonine-protein kinase DCLK1 (Homo sapiens) (UniProt O15075); assay: Inhibition of DCAMKL1 (unknown origin) assessed as remaining activity at 1 uM by Kinome scan method relative to control
Chain of Serine/threonine-protein kinase DCLK1 (Homo sapiens) (O15075 whole entry): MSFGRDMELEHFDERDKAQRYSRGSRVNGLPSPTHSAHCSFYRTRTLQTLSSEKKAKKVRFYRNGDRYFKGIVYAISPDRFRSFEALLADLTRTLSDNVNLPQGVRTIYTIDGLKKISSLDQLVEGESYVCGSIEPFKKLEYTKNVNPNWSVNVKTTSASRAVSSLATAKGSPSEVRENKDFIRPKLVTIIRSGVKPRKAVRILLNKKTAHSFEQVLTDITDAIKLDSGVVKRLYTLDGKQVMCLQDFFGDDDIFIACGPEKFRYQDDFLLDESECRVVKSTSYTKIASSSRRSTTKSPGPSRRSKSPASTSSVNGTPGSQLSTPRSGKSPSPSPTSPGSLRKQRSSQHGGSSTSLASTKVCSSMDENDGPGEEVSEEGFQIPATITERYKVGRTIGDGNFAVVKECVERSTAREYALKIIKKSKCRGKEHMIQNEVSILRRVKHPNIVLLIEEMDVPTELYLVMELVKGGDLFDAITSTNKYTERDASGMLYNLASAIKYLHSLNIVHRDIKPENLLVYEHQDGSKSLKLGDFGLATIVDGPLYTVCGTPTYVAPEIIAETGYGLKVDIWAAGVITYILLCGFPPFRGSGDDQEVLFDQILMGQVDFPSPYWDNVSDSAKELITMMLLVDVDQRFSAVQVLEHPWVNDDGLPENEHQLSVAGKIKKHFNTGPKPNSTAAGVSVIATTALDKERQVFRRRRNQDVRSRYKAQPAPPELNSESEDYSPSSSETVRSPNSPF
How it was run: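 Active-site-dependent competition-binding assay (KINOMEscan) across a 468-kinase panel, with the inhibitor tested at 1 μM from a 10 mM DMSO stock. Read-out is ctrl% = (test signal − positive control)/(negative control − positive control) × 100. DMSO is the negative control (100%) and a control compound the positive control (0%). Lower ctrl% means tighter binding.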

[12] = tested on: Epidermal growth factor receptor (Homo sapiens), P00533 [UNDEFINED MUTATION]; assay: Inhibition of EGFR L747-S752del/P753S mutant (unknown origin) assessed as remaining activity at 1 uM by Kinome scan method relative to control
Chain of Epidermal growth factor receptor (Homo sapiens), P00533 [UNDEFINED MUTATION] (P00533 whole entry, looked up, stated change not applied): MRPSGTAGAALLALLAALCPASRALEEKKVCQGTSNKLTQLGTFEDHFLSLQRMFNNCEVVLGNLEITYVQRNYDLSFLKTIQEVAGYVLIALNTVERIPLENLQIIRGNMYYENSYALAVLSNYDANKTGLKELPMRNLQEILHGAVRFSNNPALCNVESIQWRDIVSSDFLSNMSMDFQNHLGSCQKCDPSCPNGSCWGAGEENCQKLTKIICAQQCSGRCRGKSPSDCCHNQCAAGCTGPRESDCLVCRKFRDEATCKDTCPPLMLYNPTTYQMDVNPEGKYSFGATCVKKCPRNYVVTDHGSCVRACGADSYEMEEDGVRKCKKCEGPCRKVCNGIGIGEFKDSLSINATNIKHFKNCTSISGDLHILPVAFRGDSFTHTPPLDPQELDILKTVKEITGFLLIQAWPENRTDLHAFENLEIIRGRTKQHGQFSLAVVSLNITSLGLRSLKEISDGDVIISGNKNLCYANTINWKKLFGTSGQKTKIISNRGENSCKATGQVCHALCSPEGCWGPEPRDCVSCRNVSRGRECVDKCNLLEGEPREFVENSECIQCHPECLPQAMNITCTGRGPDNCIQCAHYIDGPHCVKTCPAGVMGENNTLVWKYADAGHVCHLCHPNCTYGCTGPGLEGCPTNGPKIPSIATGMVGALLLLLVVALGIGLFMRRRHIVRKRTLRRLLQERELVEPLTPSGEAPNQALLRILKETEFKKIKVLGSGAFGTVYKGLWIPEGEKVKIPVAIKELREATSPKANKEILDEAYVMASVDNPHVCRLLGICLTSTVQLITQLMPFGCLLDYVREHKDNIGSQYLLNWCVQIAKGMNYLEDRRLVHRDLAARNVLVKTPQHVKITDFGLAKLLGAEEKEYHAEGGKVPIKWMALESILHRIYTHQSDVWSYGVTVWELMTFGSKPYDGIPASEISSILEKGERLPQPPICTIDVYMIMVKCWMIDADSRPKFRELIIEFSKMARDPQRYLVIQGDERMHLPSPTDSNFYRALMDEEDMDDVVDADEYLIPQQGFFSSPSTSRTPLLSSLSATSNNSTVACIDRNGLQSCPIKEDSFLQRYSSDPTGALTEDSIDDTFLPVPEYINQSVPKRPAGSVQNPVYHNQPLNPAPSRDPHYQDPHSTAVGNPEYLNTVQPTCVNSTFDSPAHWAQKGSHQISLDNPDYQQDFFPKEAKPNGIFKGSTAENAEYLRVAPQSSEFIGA

[13] = target: Ephrin type-A receptor 8 (Homo sapiens) (UniProt P29322); assay: Inhibition of EPHA8 (unknown origin) assessed as remaining activity at 1 uM by Kinome scan method relative to control
[14] = target: Fibroblast growth factor receptor 4 (Homo sapiens) (UniProt P22455); assay: Inhibition of FGFR4 (unknown origin) assessed as remaining activity at 1 uM by Kinome scan method relative to control
[15] = target: MAP kinase-activated protein kinase 5 (Homo sapiens) (UniProt Q8IW41); assay: Inhibition of MAPKAPK5 (unknown origin) assessed as remaining activity at 1 uM by Kinome scan method relative to control
[16] = target: Tyrosine-protein kinase Mer (Homo sapiens) (UniProt Q12866); assay: Inhibition of MERTK (unknown origin) assessed as remaining activity at 1 uM by Kinome scan method relative to control
[17] = target: Protein kinase C eta type (Homo sapiens) (UniProt P24723); assay: Inhibition of PRKCH (unknown origin) assessed as remaining activity at 1 uM by Kinome scan method relative to control
[18] = target: Proto-oncogene tyrosine-protein kinase ROS (Homo sapiens) (UniProt P08922); assay: Inhibition of ROS1 (unknown origin) assessed as remaining activity at 1 uM by Kinome scan method relative to control
[19] = target: Tyrosine-protein kinase Srms (Homo sapiens) (UniProt Q9H3Y6); assay: Inhibition of SRMS (unknown origin) assessed as remaining activity at 1 uM by Kinome scan method relative to control
[20] = target: Serine/threonine-protein kinase ULK1 (Homo sapiens) (UniProt O75385); assay: Inhibition of ULK1 (unknown origin) assessed as remaining activity at 1 uM by Kinome scan method relative to control
[21] = target: Serine/threonine-protein kinase 32A (Homo sapiens) (UniProt Q8WU08); assay: Inhibition of YANK1 (unknown origin) assessed as remaining activity at 1 uM by Kinome scan method relative to control
Chain of Serine/threonine-protein kinase 32A (Homo sapiens) (Q8WU08 whole entry): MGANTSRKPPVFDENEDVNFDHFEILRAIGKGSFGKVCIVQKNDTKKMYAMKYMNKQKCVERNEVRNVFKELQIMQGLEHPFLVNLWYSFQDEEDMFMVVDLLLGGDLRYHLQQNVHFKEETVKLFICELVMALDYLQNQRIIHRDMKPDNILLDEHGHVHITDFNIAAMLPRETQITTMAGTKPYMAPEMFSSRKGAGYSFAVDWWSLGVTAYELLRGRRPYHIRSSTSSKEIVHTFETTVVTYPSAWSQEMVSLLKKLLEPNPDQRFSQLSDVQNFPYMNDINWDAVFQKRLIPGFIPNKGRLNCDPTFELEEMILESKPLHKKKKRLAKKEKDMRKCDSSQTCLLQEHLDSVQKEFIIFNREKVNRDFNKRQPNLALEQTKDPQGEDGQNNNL

[22] = Inhibition of recombinant His-tagged full-length MST1 Y101F mutant (unknown origin) expressing in Escherichia coli assessed as MOB1 phosphorylation level incubated for 15 min by immunoblot analysis; set-up: species or system Homo sapiens
Mus musculus [23] = assay: In vivo inhibition of MST1/2 in wild-type Mst1fl/fl Mst2fl/fl mouse assessed as high number in nuclear YAP-positive cells at 1 mg/kg, ip administrated daily for 7 days by immunohistochemical staining; type: functional, organism-based; conditions: Liver, time 7.0 day
Mus musculus [24] = assay: Protection against APAP induced liver injury in mouse assessed as decrease in mortality rate at 1 mg/kg, ip administered at 2.5 hrs; type: functional, organism-based
Mus musculus [25] = assay: Protection against APAP induced liver injury in mouse assessed as decrease in mortality rate at 1 mg/kg, ip administered at 2.5 hrs in the presence of NAC; type: functional, organism-based
Mus musculus [26] = assay: Protection against duct ligation-induced mouse assessed as low dead cells at 1 mg/kg, ip administration daily for 10 days by TUNEL staining; type: functional, organism-based; conditions: Liver, time 10.0 day

Structure (SMILES): CN1C(=O)c2sccc2N(C)c2nc(Nc3ccc(S(N)(=O)=O)cc3)ncc21
- Activity [1]: 76%
- Activity [2]: 100%
- Activity [3]: 99%
- Activity [4]: 95%
- Activity [5]: 84%
- Activity [6]: 84%
- Activity [7]: 85%
- Activity [8]: 73%
- Activity [9]: 72%
- Activity [10]: 87%
- Activity [11]: 8.3%
- Activity [12]: 73%
- Activity [13]: 100%
- Activity [14]: 100%
- Activity [15]: 91%
- Activity [16]: 100%
- Activity [17]: 100%
- Activity [18]: 100%
- Activity [19]: 100%
- Activity [20]: 21%
- Activity [21]: 100%
- IC50 [22]: 355 nM
- inhibition (Mus musculus [23]): Active
- Activity (Mus musculus [24]): Active
- Activity (Mus musculus [25]): Active
- Activity (Mus musculus [26]): Active
